Results on 11 molecules are retold here after ChEMBL document CHEMBL1255268, “Antimicrobial activities of Ceftaroline and ME1036 tested against clinical strains of community-acquired methicillin-resistant Staphylococcus aureus” (2008).

Structures are written as SMILES. Converted amounts (≈) assume the structure as drawn.

Holding throughout (format): functional
In test [1] the test system is Staphylococcus aureus. The test can be described thus: Antimicrobial activity against community-acquired methicillin resistant Staphylococcus aureus expressing PVL gene and mec type IV gene assessed as susceptible strains by broth microdilution method. In a few lines:
(§1)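 Reference broth microdilution MICs per CLSI, with CLSI interpretive criteria (M100-S17) used for susceptible/resistant categories. Panel: 152 CA-MRSA clinical isolates from human infections, collected 2000–2005 at 47 US medical centres. Strains typed by multiplex PCR for SCCmec type (mecA as internal control), with products run on 2% agarose in Tris-acetate-EDTA and stained with ethidium bromide.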
For orientation: Dilution methods test growth across graded concentrations, often in twofold steps.

The test system of test [2] is Staphylococcus aureus. The test can be described thus: Antimicrobial activity against community-acquired methicillin resistant Staphylococcus aureus expressing PVL and mec type IV gene by broth microdilution method. The procedure, abridged: as §1
The test system of test [3] is Staphylococcus aureus. Description: Antimicrobial activity against community-acquired methicillin resistant Staphylococcus aureus expressing PVL and mec type IV gene assessed as resistant strains by broth microdilution method. In a few lines: as §1

As for `CN[C@H](CC(C)C)C(=O)N[C@H]1C(=O)N[C@@H](CC(N)=O)C(=O)N[C@H]2C(=O)N[C@H]3C(=O)N[C@H](C(=O)N[C@H](C(=O)O)c4cc(O)cc(O)c4-c4cc3ccc4O)[C@H](O)c3ccc(c(Cl)c3)Oc3cc2cc(c3O[C@@H]2O[C@H](CO)[C@@H](O)[C@H](O)[C@H]2O[C@H]2C[C@](C)(N)[C@H](O)[C@H](C)O2)Oc2ccc(cc2Cl)[C@H]1O` [VANCOMYCIN], the Activity with Staphylococcus aureus [1] is reported as 100%; with Staphylococcus aureus [3] it was 0%. The same molecule came in with an MIC50 against Staphylococcus aureus [2] of 1 µg/mL (≈ 0.69 µM). In the test with Staphylococcus aureus [2], this molecule displayed an MIC90 of 1 µg/mL (≈ 0.69 µM).
As for `CCC[C@@H]1C[C@@H](C(=O)N[C@@H]([C@H]2O[C@H](SC)[C@H](O)[C@@H](O)[C@H]2O)[C@H](C)Cl)N(C)C1` [CLINDAMYCIN], in the test with Staphylococcus aureus [1], the Activity amounted to 100%. In the test with Staphylococcus aureus [2], this molecule had a minimum inhibitory concentration (MIC) of at most 0.25 µg/mL, an MIC50 of at most 0.25 µg/mL and an MIC90 of at most 0.25 µg/mL. The Activity in the test with Staphylococcus aureus [3] is recorded as 0%.
In the case of `CC[C@H]1OC(=O)[C@H](C)[C@@H](O[C@H]2C[C@@](C)(OC)[C@@H](O)[C@H](C)O2)[C@H](C)[C@@H](O[C@@H]2O[C@H](C)C[C@H](N(C)C)[C@H]2O)[C@](C)(O)C[C@@H](C)C(=O)[C@H](C)[C@@H](O)[C@]1(C)O` [ERYTHROMYCIN], the results for the Activity with Staphylococcus aureus [1] and with Staphylococcus aureus [3] were 1.3% and 98%, respectively. This molecule returned an MIC50 in the test on Staphylococcus aureus [2] of over 8 µg/mL. For the same molecule, the MIC90 in the test with Staphylococcus aureus [2] was over 8 µg/mL.
In the case of `CN(C)[C@@H]1C(O)=C(C(N)=O)C(=O)[C@@]2(O)C(O)=C3C(=O)c4c(O)cccc4[C@@](C)(O)[C@H]3C[C@@H]12` [TETRACYCLINE], in the test on Staphylococcus aureus [1], the Activity stood at 94.7%. In the test with Staphylococcus aureus [2], the MIC was at most 0.5 µg/mL, the MIC50 is at most 0.5 µg/mL and the MIC90 was at most 0.5 µg/mL. In addition, the Activity in the test with Staphylococcus aureus [3] is recorded as 4.6%.
On to `C[C@@H](O)[C@H]1C(=O)N2C(C(=O)[O-])=C(c3cn4cnc(C(=O)c5ccc[n+](CC(N)=O)c5)c4s3)[C@H](C)[C@H]12`, for which, in the test on Staphylococcus aureus [2], the MIC50 was 0.12 µg/mL (≈ 0.242 µM) and the MIC90 came out at 0.25 µg/mL (≈ 0.505 µM).
For the molecule `C[C@@H](O)[C@H]1C(=O)N2C(C(=O)O)=C(S[C@@H]3CN[C@H](C(=O)N(C)C)C3)[C@H](C)[C@H]12` [MEROPENEM], the Activity in the test on Staphylococcus aureus [1] stood at 98%. In the test with Staphylococcus aureus [2], the MIC50 stood at 2 µg/mL (≈ 5.22 µM) and the MIC90 was found to be 2 µg/mL (≈ 5.22 µM). Further, in the test with Staphylococcus aureus [3], the Activity was found to be 0%.
As to `C[C@H]1COc2c(N3CCN(C)CC3)c(F)cc3c(=O)c(C(=O)O)cn1c23.C[C@H]1COc2c(N3CCN(C)CC3)c(F)cc3c(=O)c(C(=O)O)cn1c23.O` [LEVOFLOXACIN], the Activity with Staphylococcus aureus [1] was 92.8%; with Staphylococcus aureus [3], 7.2%. The molecule further gave an MIC50 in the test on Staphylococcus aureus [2] of 0.25 µg/mL. The MIC90 against Staphylococcus aureus [2] is 0.5 µg/mL.
Regarding `CO/N=C(\C(=O)N[C@@H]1C(=O)N2C(C(=O)O)=C(CSc3nc(=O)c(O)nn3C)CS[C@H]12)c1csc(N)n1` [CEFTRIAXONE], the Activity in the test on Staphylococcus aureus [1] came out at 0%. Also, in the test on Staphylococcus aureus [2], the MIC50 was 32 µg/mL (≈ 57.7 µM) and the MIC90 was over 32 µg/mL. In addition, the Activity in the test with Staphylococcus aureus [3] came to 98.7%.
Consider `C[C@@H](O)[C@H]1C(=O)N2C(C(=O)O)=C(SCCNC=N)C[C@H]12` [IMIPENEM ANHYDROUS], for which the Activity in the test on Staphylococcus aureus [1] is listed as 100%. For the same molecule, in the test with Staphylococcus aureus [2], the MIC was at most 0.5 µg/mL, the MIC50 was at most 0.5 µg/mL and the MIC90 is at most 0.5 µg/mL. Also, in the test on Staphylococcus aureus [3], the Activity is listed as 0%.
As for `CC(=O)NC[C@H]1CN(c2ccc(N3CCOCC3)c(F)c2)C(=O)O1` [LINEZOLID], the Activity with Staphylococcus aureus [1] is 100%. In the test on Staphylococcus aureus [2], this molecule showed an MIC50 of 2 µg/mL (≈ 5.93 µM) and an MIC90 of 2 µg/mL (≈ 5.93 µM).
Consider `CCCCCCCCCC(=O)N[C@@H](Cc1c[nH]c2ccccc12)C(=O)N[C@H](CC(N)=O)C(=O)N[C@@H](CC(=O)O)C(=O)N[C@@H]1C(=O)NCC(=O)N[C@@H](CCCN)C(=O)N[C@@H](CC(=O)O)C(=O)N[C@H](C)C(=O)N[C@@H](CC(=O)O)C(=O)NCC(=O)N[C@H](CO)C(=O)N[C@@H]([C@H](C)CC(=O)O)C(=O)N[C@@H](CC(=O)c2ccccc2N)C(=O)O[C@@H]1C`, for which the Activity in the test with Staphylococcus aureus [1] amounted to 100%. Moreover, in the test with Staphylococcus aureus [2], the minimum inhibitory concentration (MIC) worked out at 0.25 µg/mL (≈ 0.154 µM), the MIC50 amounted to 0.25 µg/mL (≈ 0.154 µM) and the MIC90 was 0.5 µg/mL (≈ 0.309 µM). The Activity with Staphylococcus aureus [3] was determined as 0%.

The term MIC50 denotes the lowest concentration that inhibits either 50% of growth or 50% of the strains tested, depending on the study. For orientation: MIC90 means the lowest concentration that inhibits either 90% of growth or 90% of the strains tested, depending on the study. By MIC is commonly meant the lowest concentration found to suppress growth. A low value points to greater potency.
